Assay results reported in ChEMBL document CHEMBL1150774, “1-[(Imidazolidin-2-yl)imino]indazole. Highly alpha 2/I1 selective agonist: synthesis, X-ray structure, and biological activity” (J Med Chem, 2008).
Calls of active or inactive are those of the source. No cut-off for these calls is given here.

Tests used:
Rattus norvegicus [1] = assay: Hypotensive activity in Wistar rat assessed as decrease in mean arterial blood pressure at 0.1 mg/kg, iv after 30 mins; assay type: functional
Summary of the method: (§1)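 Male rats (200-250 g) anaesthetised with thiopental 70 mg/kg ip, then maintained at 30 (µg/kg)/min. Saline-thiopental infusion at 1.2 mL/h; 40 min recovery, then 40 min saline. Compound given as iv bolus at 0.1 mg/kg. MAP and HR recorded directly at 100 Hz. ΔMAP and ΔHR taken relative to time 0; 4-7 experiments; repeated-measures ANOVA.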

Rattus norvegicus [2] = assay: Hypotensive activity in Wistar rat assessed as decrease in heart rate at 0.1 mg/kg, iv after 60 mins; assay type: functional; summary of the method: as §1
Rattus norvegicus [3] = assay: Hypotensive activity in Wistar rat assessed as decrease in mean arterial blood pressure at 0.1 mg/kg, iv after 60 mins; assay type: functional; summary of the method: as §1
Rattus norvegicus [4] = assay: Hypotensive activity in Wistar rat assessed as decrease in mean arterial blood pressure at 0.1 mg/kg, iv after 10 mins; assay type: functional; summary of the method: as §1
Rattus norvegicus [5] = assay: Hypotensive activity in Wistar rat assessed as decrease in heart rate at 0.1 mg/kg, iv after 10 mins; assay type: functional; summary of the method: as §1
[6] = Displacement of [3H]2BFI from imidazoline 2 receptor in Sprague-Dawley rat brain
Summary of the method: (§2)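 Crude P2 membranes from male rat brain (250-280 g), washed and stored at -70 °C. 0.2-0.3 mg protein incubated with 11 concentrations (0.01 nM to 100 µM) plus 1 nM [3H]2BFI (I2) or 1 nM [3H]RX821002 (α2). Nonspecific binding: 10 µM BU224 (I2) or 10 µM rauwolscine (α2). Run in triplicate, 45 min at room temperature. Ki by Cheng-Prusoff, 3-4 experiments.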

Rattus norvegicus [7] = assay: Hypotensive activity in Wistar rat assessed as decrease in mean arterial blood pressure at 0.1 mg/kg, iv after 90 mins; assay type: functional; summary of the method: as §1
Rattus norvegicus [8] = assay: Hypotensive activity in Wistar rat assessed as decrease in heart rate at 0.1 mg/kg, iv after 90 mins; assay type: functional; summary of the method: as §1
Rattus norvegicus [9] = assay: Hypotensive activity in Wistar rat assessed as decrease in heart rate at 0.1 mg/kg, iv after 30 mins; assay type: functional; summary of the method: as §1
[10] = Displacement of [3H][…] from alpha2 adrenoceptor in Sprague-Dawley rat brain; summary of the method: as §2
Rattus norvegicus [11] = species on record: Rattus norvegicus; assay: Selectivity for Sprague-Dawley rat alpha 2 adrenoceptor over Sprague-Dawley rat imidazoline 1 receptor
Rattus norvegicus [12] = assay: Reversal of hypotensive activity in Wistar rat at 10 mg/kg, iv in presence of RX821002; assay type: functional, organism-based; parameters: dose 10 mg/kg
Nischarin = Nischarin (Rattus norvegicus, UniProt Q4G017); assay: Displacement of [3H]clonidine from imidazoline 1 receptor in Sprague-Dawley rat kidney
Nischarin, sequence (Q4G017 whole entry): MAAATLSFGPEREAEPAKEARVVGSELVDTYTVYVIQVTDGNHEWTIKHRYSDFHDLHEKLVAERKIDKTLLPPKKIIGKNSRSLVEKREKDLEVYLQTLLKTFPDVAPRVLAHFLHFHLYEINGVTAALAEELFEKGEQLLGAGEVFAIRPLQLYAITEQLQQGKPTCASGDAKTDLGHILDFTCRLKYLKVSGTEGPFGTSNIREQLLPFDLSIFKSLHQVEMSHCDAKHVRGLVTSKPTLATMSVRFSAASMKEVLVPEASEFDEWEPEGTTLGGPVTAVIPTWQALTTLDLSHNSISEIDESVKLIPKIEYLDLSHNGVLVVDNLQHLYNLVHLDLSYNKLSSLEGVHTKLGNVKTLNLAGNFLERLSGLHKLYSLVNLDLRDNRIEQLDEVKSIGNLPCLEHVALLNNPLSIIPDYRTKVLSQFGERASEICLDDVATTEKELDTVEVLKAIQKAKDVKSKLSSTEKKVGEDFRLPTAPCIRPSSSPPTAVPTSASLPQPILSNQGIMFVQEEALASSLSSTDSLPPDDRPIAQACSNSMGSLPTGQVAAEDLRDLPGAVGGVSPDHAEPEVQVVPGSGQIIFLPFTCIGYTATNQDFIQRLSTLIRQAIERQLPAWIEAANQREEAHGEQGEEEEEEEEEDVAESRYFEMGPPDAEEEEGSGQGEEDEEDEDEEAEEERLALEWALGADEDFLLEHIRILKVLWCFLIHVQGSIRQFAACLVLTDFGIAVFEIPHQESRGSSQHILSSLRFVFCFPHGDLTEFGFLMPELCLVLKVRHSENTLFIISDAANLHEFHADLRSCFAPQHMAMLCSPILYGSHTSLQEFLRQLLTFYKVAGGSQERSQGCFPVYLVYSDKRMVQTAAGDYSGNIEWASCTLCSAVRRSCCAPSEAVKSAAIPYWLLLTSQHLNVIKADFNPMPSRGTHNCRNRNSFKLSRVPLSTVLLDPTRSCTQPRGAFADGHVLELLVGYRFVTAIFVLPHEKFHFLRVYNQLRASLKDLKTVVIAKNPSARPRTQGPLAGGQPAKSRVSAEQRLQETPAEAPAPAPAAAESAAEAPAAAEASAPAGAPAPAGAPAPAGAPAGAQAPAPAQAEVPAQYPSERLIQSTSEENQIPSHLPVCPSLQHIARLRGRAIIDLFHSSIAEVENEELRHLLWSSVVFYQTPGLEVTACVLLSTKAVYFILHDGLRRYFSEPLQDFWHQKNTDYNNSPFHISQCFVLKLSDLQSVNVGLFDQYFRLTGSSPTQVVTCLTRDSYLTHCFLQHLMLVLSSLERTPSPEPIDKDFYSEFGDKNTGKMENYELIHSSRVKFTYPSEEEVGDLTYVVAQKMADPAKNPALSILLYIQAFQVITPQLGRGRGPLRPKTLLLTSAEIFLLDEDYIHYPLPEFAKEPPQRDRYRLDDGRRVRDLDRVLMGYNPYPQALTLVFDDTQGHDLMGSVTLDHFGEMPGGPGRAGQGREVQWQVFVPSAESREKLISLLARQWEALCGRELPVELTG
Summary of the method: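 Crude P2 membranes from male rat kidney (250-280 g), 0.2-0.5 mg protein. Labelled with 3 nM [3H]clonidine; 10 µM rauwolscine present to block α2 sites; specific binding defined by 10 µM rilmenidine. 11 test concentrations. 50 mM Tris-HCl pH 7.4, 45 min at room temperature. Filtration, scintillation counting; IC50 is displacement of 50% of specific binding.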

Rattus norvegicus [13] = species on record: Rattus norvegicus; assay: Hypotensive activity in Wistar rat assessed as mean arterial blood pressure; assay type: functional

Row | SMILES | Activity (Rattus norvegicus [1]) | Activity (Rattus norvegicus [2]) | Activity (Rattus norvegicus [3]) | Activity (Rattus norvegicus [4]) | Activity (Rattus norvegicus [5]) | Ki [6] | Activity (Rattus norvegicus [7]) | Activity (Rattus norvegicus [8]) | Activity (Rattus norvegicus [9]) | Ki [10] | Selectivity ratio (Rattus norvegicus [11]) | Activity (Rattus norvegicus [12]) | IC50 (Nischarin) | ED50 (Rattus norvegicus [13])
1 | COc1ccc2cnn(N=C3NCCN3)c2c1.Cl | -17.1 mmHg | -4.1 bpm | -11.6 mmHg | -16.5 mmHg | -33 bpm | 33.6 µM | -5.3 mmHg | 14.3 bpm | -23.6 bpm | 0.0962 µM | – | – | – | –
2 | Cc1cccc2cnn(N=C3NCCN3)c12.Cl | -40.6 mmHg | -122.9 bpm | -43.5 mmHg | -14.8 mmHg | -110 bpm | 2.52 µM | -43.2 mmHg | -119.9 bpm | -115 bpm | 0.0535 µM | 7.23 | Active | 0.387 µM | 0.6 µg/kg
3 | Cl.Clc1cccc2c1cnn2N=C1NCCN1 | -14 mmHg | -24.3 bpm | -12.3 mmHg | -10.9 mmHg | -60.8 bpm | 11.1 µM | -10.9 mmHg | -19 bpm | -32.2 bpm | 0.0616 µM | 511 | – | 31.5 µM | –
4 | Cc1ccc2cnn(N=C3NCCN3)c2c1.Cl | -23.4 mmHg | -26.4 bpm | -20.8 mmHg | -13.2 mmHg | -71.8 bpm | 19.2 µM | -11 mmHg | -22.2 bpm | -43.5 bpm | 0.0491 µM | – | – | – | –
5 | Clc1cccc2nn(N=C3NCCN3)cc12 | – | – | – | – | – | 13.1 µM | – | – | – | 3.14 µM | 15.3 | – | 47.8 µM | –
6 | Cc1ccc2nn(N=C3NCCN3)cc2c1 | – | – | – | – | – | 11.4 µM | – | – | – | 45.6 µM | 0.29 | – | 13.4 µM | –
7 | Cc1cc2ncn(N=C3NCCN3)c2cc1C | – | – | – | – | – | > 10 µM | – | – | – | 10.1 µM | – | – | – | –
8 | Clc1ccc2nn(N=C3NCCN3)cc2c1 | – | – | – | – | – | 33.2 µM | – | – | – | 74.1 µM | 0.33 | – | 24.7 µM | –
9 | c1ccc2c(c1)ncn2N=C1NCCN1 | – | – | – | – | – | > 10 µM | – | – | – | 6.02 µM | > 16.6 | – | > 100 µM | –
10 | Cc1nn(N=C2NCCN2)c2ccccc12 | – | – | – | – | – | – | – | – | – | 71.1 µM | – | – | – | –
11 | Cc1cccc2c1cnn2N=C1NCCN1.Cl | -29 mmHg | -22.7 bpm | -14.1 mmHg | -17.7 mmHg | -104.2 bpm | 10.4 µM | -10.1 mmHg | -2.1 bpm | -88.3 bpm | 0.0371 µM | 1040 | – | 38.5 µM | –
12 | c1ccc2nn(N=C3NCCN3)cc2c1 | – | – | – | – | – | 77.8 µM | – | – | – | 78.3 µM | – | – | – | –
13 | Cl.Clc1ccc2c(cnn2N=C2NCCN2)c1 | -1.4 mmHg | 12.8 bpm | -2.8 mmHg | -0.2 mmHg | 0.6 bpm | 20.6 µM | -1.1 mmHg | 28.6 bpm | 7.2 bpm | 0.114 µM | 149 | – | 17 µM | –
14 | Cc1cccc2nn(N=C3NCCN3)cc12 | – | – | – | – | – | 35.1 µM | – | – | – | 11.8 µM | – | – | – | –
15 | c1ccc2c(c1)nnn2N=C1NCCN1 | – | – | – | – | – | > 10 µM | – | – | – | > 10 µM | < 8.46 | – | 84.6 µM | –
16 | Cl.c1ccc2c(c1)cnn2N=C1NCCN1 [MARSANIDINE HYDROCHLORIDE] | -30.9 mmHg | -31.4 bpm | -29 mmHg | -6.9 mmHg | -48.5 bpm | 16.9 µM | -22.1 mmHg | -9.7 bpm | -49 bpm | 0.0141 µM | 3880 | – | 54.5 µM | –
17 | Cc1ccc2c(cnn2N=C2NCCN2)c1.Cl | -3.6 mmHg | -1 bpm | -4.6 mmHg | -4.1 mmHg | -104.2 bpm | 7.16 µM | -4.9 mmHg | -3 bpm | -3.2 bpm | 0.0442 µM | 460 | – | 20.3 µM | –
18 | Cl.c1ccc(-c2nn(N=C3NCCN3)c3ccccc23)cc1 | -7.6 mmHg | -11.1 bpm | -10 mmHg | -4.1 mmHg | -17.7 bpm | 0.684 µM | -11.4 mmHg | -12.7 bpm | -10.1 bpm | 25.8 µM | 2.96 | – | 76.5 µM | –
19 | COc1cccc2c1cnn2N=C1NCCN1.Cl | -7.6 mmHg | -12.5 bpm | -11 mmHg | -3.7 mmHg | -18.6 bpm | 5.98 µM | -12.9 mmHg | -11.6 bpm | -9.7 bpm | 69.6 µM | 0.19 | – | 13.5 µM | –
20 | Cc1ccc2cn(N=C3NCCN3)nc2c1 | – | – | – | – | – | 42.9 µM | – | – | – | 50.7 µM | 0.39 | – | 19.7 µM | –
